ChEMBL document CHEMBL4004812, “Semisynthesis of (-)-Rutamarin Derivatives and Their Inhibitory Activity on Epstein-Barr Virus Lytic Replication” (J Nat Prod, 2017)
Active and inactive are the calls of the source. The rule behind the calls is not given here.

How the values were obtained:
Human gammaherpesvirus 4 = test: Inhibition of TPA/sodium butyrate-induced EBV lytic DNA replication in human P3HR1 cells incubated for 48 hrs post TPA/sodium butyrate induction by real-time PCR method; format: functional, cell-based; conditions: for IC50: human gammaherpesvirus 4, P3HR-1, 48 h
Method in brief: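 P3HR-1 cells were induced with TPA (20 ng/mL) plus sodium butyrate (0.3 mM) and given varied compound concentrations 3 h later. Total cellular DNA was purified 48 h postinduction. EBV DNA content was taken as (induced − noninduced) over the same difference in untreated cells, and IC50 was derived from the dose-response curve.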

P3HR-1 [1] = test: Cytotoxicity against human P3HR1 cells assessed as decrease in cell viability at 10 uM after 2 days by trypan blue staining-based light microscopic method; conditions: p3hr-1, 48 h
Method in brief: (§1)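 EBV-positive Burkitt's lymphoma P3HR-1 (clone 16) cells were grown in RPMI 1640 with 10% FBS, streptomycin and penicillin. They were exposed to the compounds, and viable cells were counted by Trypan blue exclusion under a light microscope 2 days post-treatment. Viability was expressed relative to untreated control cells, and CC50 was fitted from dose-response curves.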

[2] = (§2) Cytotoxicity against human P3HR1 cells assessed as decrease in cell viability after 2 days by trypan blue staining-based light microscopic method; set-up: species or system P3HR-1; conditions: P3HR1 cells; method in brief: as §1
[3] = Selectivity index, ratio of CC50 for human P3HR1 cells to IC50 for TPA/sodium butyrate-induced EBV lytic DNA replication
Method in brief: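 SI = CC50/IC50. CC50 came from Trypan blue viability counts 2 days after treatment. IC50 came from EBV DNA content 48 h after TPA/butyrate induction of P3HR-1 cells, with compound added at 3 h.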

P3HR-1 [4] = test: as §2; conditions: p3hr-1, 48 h; method in brief: as §1

IC50 (Human gammaherpesvirus 4) [µM]	SMILES	inhibition (Human gammaherpesvirus 4)	CC50 at 48 h [2] [µM]	Ratio CC50/IC50 [3]	other results
	C=CC(C)(C)c1cc2cc3c(cc2oc1=O)O[C@@H](C(C)(C)OC(=O)NCCN)C3	Active			
	C=CC(C)(C)c1cc2cc3c(cc2oc1=O)O[C@@H](C(C)(C)OC(=O)NCCOC(C)=O)C3	Active			
	C=CC(C)(C)c1cc2cc3c(cc2oc1=O)O[C@@H](C(C)(C)OC(=O)CNCc1ccco1)C3	Active			
	C=CC(C)(C)c1cc2cc3c(cc2oc1=O)O[C@@H](C(C)(C)OC(=O)CCl)C3				Activity (P3HR-1 [1]): Toxic
	C=CC(C)(C)c1cc2cc3c(cc2oc1=O)O[C@@H](C(C)(C)OC(=O)NCCO)C3	Active			
0.32	C=CC(C)(C)c1cc2cc3c(cc2oc1=O)O[C@@H](C(C)(C)OC(=O)OCCc1ccncc1)C3		67.6	211	
1.4	C=CC(C)(C)c1cc2cc3c(cc2oc1=O)O[C@@H](C(C)(C)OC(=O)NCCc1ccc(F)cc1)C3				
	C=CC(C)(C)c1cc2cc3c(cc2oc1=O)O[C@@H](C(C)(C)OC(=O)NCCC#N)C3	Active			
	C=CC(C)(C)c1cc2cc3c(cc2oc1=O)O[C@@H](C(C)(C)OC(=O)NCCCCN)C3	Active			
	C=CC(C)(C)c1cc2cc3c(cc2oc1=O)O[C@@H](C(C)(C)OC(=O)OCCc1ccccc1)C3	inactive			Activity (P3HR-1 [4]): Toxic
13.8	C=CC(C)(C)c1cc2cc3c(cc2oc1=O)O[C@@H](C(C)(C)OC(C)=O)C3		> 140	>10	
6.2	C=CC(C)(C)c1cc2cc3c(cc2oc1=O)O[C@@H](C(C)(C)OC(=O)OCCc1ccccn1)C3		42.7	7	
	C=CC(C)(C)c1cc2cc3c(cc2oc1=O)O[C@@H](C(C)(C)OC(=O)OCc1ccccn1)C3	Active			
	C=CC(C)(C)c1cc2cc3c(cc2oc1=O)O[C@@H](C(C)(C)OC(=O)CNCC)C3	Active		<3	Activity (P3HR-1 [4]): Toxic
	C=CC(C)(C)c1cc2cc3c(cc2oc1=O)OC(C(C)(C)OC(=O)OCCc1scnc1C)C3 (stereo not drawn)	Active			
	C=CC(C)(C)c1cc2cc3c(cc2oc1=O)O[C@@H](C(C)(C)OC(=O)CNCCCC)C3	Active		<3	Activity (P3HR-1 [4]): Toxic
4.5	C=CC(C)(C)c1cc2cc3c(cc2oc1=O)O[C@@H](C(C)(C)OC(=O)c1ccccc1)C3		370	83	
1.5	C=CC(C)(C)c1cc2cc3c(cc2oc1=O)O[C@@H](C(C)(C)OC(=O)OCCc1ccc(CC)cn1)C3		1200	801	
2	C=CC(C)(C)c1cc2cc3c(cc2oc1=O)O[C@@H](C(C)(C)OC(=O)CNC1CCCC1)C3		40.8	> 20	
0.83	C=CC(C)(C)c1cc2cc3c(cc2oc1=O)O[C@@H](C(C)(C)OC(=O)OCCN1C(=O)c2ccccc2C1=O)C3		> 100	>120	
	C=CC(C)(C)c1cc2cc3c(cc2oc1=O)O[C@@H](C(C)(C)OC(=O)CNCC1CCCO1)C3 (stereo partly drawn)	Active			
0.76	C=CC(C)(C)c1cc2cc3c(cc2oc1=O)O[C@@H](C(C)(C)OC(=O)CNCCc1ccc(F)cc1)C3		42.6	56	
2.1	C=CC(C)(C)c1cc2cc3c(cc2oc1=O)O[C@@H](C(C)(C)OC(=O)C=C(C)C)C3		> 100	>47	
	C=CC(C)(C)c1cc2cc3c(cc2oc1=O)O[C@@H](C(C)(C)OC(=O)CNC)C3	Active		<3	Activity (P3HR-1 [4]): Toxic
7	C=CC(C)(C)c1cc2cc3c(cc2oc1=O)O[C@H](C(C)(C)OC(C)=O)C3		> 150	>21	

SMILES	IC50 (Human gammaherpesvirus 4) [µM]	inhibition (Human gammaherpesvirus 4)	CC50 at 48 h [2] [µM]	Ratio CC50/IC50 [3]	other results
C=CC(C)(C)c1cc2cc3c(cc2oc1=O)O[C@@H](C(C)(C)O)C3	69.9				
